From ChEMBL document CHEMBL3758086, “Inhibitory effect of phenothiazine- and phenoxazine-derived chloroacetamides on Leishmania major growth and Trypanosoma brucei trypanothione reductase” (Eur J Med Chem, 2016)
Activity calls are given as the source filed them. No cut-off for these calls is given here.

Assays:
Leishmania major = experiment: Antileishmanial activity against promastigote stage of Leishmania major assessed as inhibition of parasite proliferation after 48 hrs by Alamar Blue assay; assay type: functional, organism-based
K562 = experiment: Cytotoxicity against human K562 cells assessed as cell growth inhibition after 48 hrs by Neubauer counting chamber analysis; assay type: cell-based; conditions: K562, 48 h
[1] = biological target: Trypanothione reductase (Trypanosoma brucei brucei) (UniProt P39051); experiment: Reversible inhibition of recombinant Trypanosoma brucei trypanothione reductase
Trypanothione reductase (Trypanosoma brucei brucei), sequence (P39051 whole entry, looked up): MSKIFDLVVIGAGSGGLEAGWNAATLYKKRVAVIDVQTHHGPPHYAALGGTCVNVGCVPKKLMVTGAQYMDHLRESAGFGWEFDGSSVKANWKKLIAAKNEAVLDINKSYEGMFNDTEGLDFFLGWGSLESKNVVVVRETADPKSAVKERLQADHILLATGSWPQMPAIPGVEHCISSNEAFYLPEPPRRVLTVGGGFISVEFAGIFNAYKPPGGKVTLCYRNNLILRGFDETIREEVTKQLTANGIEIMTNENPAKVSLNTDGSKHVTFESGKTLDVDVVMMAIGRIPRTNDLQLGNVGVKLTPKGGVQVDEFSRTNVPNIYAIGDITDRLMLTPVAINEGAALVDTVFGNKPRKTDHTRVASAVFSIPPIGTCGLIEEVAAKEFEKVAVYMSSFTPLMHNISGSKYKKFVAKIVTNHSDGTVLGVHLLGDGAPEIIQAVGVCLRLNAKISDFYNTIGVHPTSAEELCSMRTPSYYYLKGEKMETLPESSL

[2] = biological target: Trypanothione reductase (Trypanosoma brucei brucei) (UniProt P39051); experiment: Inhibition of recombinant Trypanosoma brucei trypanothione reductase at 25 uM in presence of NADPH, trypanothione disulphide
How it was run: (§1)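 T. brucei TR (1 µM) preincubated at 25 °C in 200 µL TR assay buffer with 400 µM NADPH and compound (25, 50 or 100 µM) or DMSO (5%). At 10, 30, 60, 120 and 180 min, a 5 µL aliquot went into a 1 mL standard assay with 100 µM NADPH, started with 100 µM trypanothione disulfide. Absorbance decrease at 340 nm followed at 25 °C.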

[3] = biological target: T1, Tryparedoxin peroxidase (Trypanosoma brucei) (UniProt Q9GU47); experiment: Time dependent inhibition of Trypanosoma brucei tryparedoxin peroxidase preincubated for 10 mins in presence of NADPH, tryparedoxin, T(SH)2 followed by addition of hydrogen peroxide
T1 sequence (whole entry): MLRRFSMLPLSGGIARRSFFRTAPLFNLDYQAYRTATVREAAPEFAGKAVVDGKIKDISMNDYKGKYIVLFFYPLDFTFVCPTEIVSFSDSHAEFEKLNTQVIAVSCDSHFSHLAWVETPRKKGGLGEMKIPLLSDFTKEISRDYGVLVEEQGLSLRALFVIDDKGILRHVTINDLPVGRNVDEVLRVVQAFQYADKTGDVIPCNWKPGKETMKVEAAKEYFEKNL
How it was run: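 Peroxidase cascade mixture of NADPH, T. brucei TR, tryparedoxin, peroxidase, T(SH)2 and inhibitor incubated 10 min, then reaction started with H2O2.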

[4] = biological target: Trypanothione reductase (Trypanosoma brucei brucei) (UniProt P39051); experiment: Inhibition of recombinant Trypanosoma brucei trypanothione reductase at 100 uM in presence of NADPH, trypanothione disulphide; how it was run: as §1
[5] = biological target: Trypanothione reductase (Trypanosoma brucei brucei) (UniProt P39051); conditions: 50 uM

inhibition [1] | inhibition [2] | TDI [3] | inhibition [4] | inhibition [5] | SMILES | IC50 (Leishmania major) [µM] | IC50 (K562) [µM]
inactive | – | – | – | – | O=C(CCl)N1c2ccccc2Sc2ccc(Cl)cc21 | 10.4 | 3.2
inactive | – | – | – | – | O=C(CCl)n1c2ccccc2c2ccccc21 | > 100 | 6.44
inactive | – | – | – | – | O=C(CCl)N1c2ccccc2C=Cc2ccccc21 | 48.1 | 6.2
inactive | inactive | – | – | – | Clc1ccc2c(c1)Nc1ccccc1O2 | 69.2 | –
inactive | – | inactive | – | – | O=C(CCl)N1c2ccccc2Sc2ccccc21 | 9.3 | 5
inactive | – | – | – | – | O=C(CBr)N1c2ccccc2Oc2ccc(Cl)cc21 | > 100 | 6.15
inactive | – | – | – | – | O=C(C(Cl)CCl)N1c2ccccc2Oc2ccccc21 (centres undefined) | 9.6 | –
inactive | – | – | – | – | O=C(CCCl)N1c2ccccc2Oc2ccccc21 | 39.1 | 15.2
inactive | – | – | – | – | O=C(CCCl)N1c2ccccc2Oc2ccc(Cl)cc21 | 15.7 | 10.2
inactive | – | – | – | – | O=C(CCl)N(c1ccccc1)c1cccc(Cl)c1 | 40.3 | –
– | – | – | – | – | NC[C@@H]1O[C@H](O[C@H]2[C@@H](O)[C@H](O[C@@H]3[C@@H](O)[C@H](N)C[C@H](N)[C@H]3O[C@H]3O[C@H](CO)[C@@H](O)[C@H](O)[C@H]3N)O[C@@H]2CO)[C@H](N)[C@@H](O)[C@@H]1O [PAROMOMYCIN] | > 100 | –
inactive | – | – | inactive | – | CC(=O)N1c2ccccc2Oc2ccc(Cl)cc21 | > 100 | > 30
inactive | – | – | – | – | CC(Cl)C(=O)N1c2ccccc2Oc2ccccc21 (centres undefined) | > 100 | > 30
– | – | – | – | – | CCCCCCCCCCCCCCCCOP(=O)([O-])OCC[N+](C)(C)C [MILTEFOSINE] | 36 | –
– | – | – | – | – | N=C(N)c1ccc(OCCCCCOc2ccc(C(=N)N)cc2)cc1 | 84 | –
inactive | – | – | – | – | O=C(CCl)N1c2ccccc2Oc2ccc(C(F)(F)F)cc21 | 9.6 | –
inactive | – | – | – | – | N#CCC(=O)N1c2ccccc2Oc2ccccc21 | > 100 | 23
inactive | – | – | – | – | O=C(CCCCl)N1c2ccccc2Oc2ccc(Cl)cc21 | > 100 | > 90
inactive | – | inactive | – | – | O=C(CCl)N1c2ccccc2COc2ccc(Cl)cc21 | 7.2 | 3.3
– | – | – | – | – | C[C@@H]1[C@H](O)[C@@H](C)/C=C/C=C/C=C/C=C/C=C/C=C/C=C/[C@H](O[C@@H]2O[C@H](C)[C@@H](O)[C@H](N)[C@@H]2O)C[C@@H]2O[C@](O)(C[C@@H](O)C[C@@H](O)[C@H](O)CC[C@@H](O)C[C@@H](O)CC(=O)O[C@H]1C)C[C@H](O)[C@H]2C(=O)O [AMPHOTERICIN B] | 0.33 | –
inactive | – | – | – | – | O=C(CCl)N1c2ccccc2CCc2ccccc21 | 43.3 | 4.8
inactive | – | – | – | – | O=C(C(Cl)Cl)N1c2ccccc2Oc2ccccc21 | 82 | > 30
inactive | – | – | – | – | O=C(CCl)Nc1cc(Cl)ccc1Oc1ccccc1 | 42.6 | –
inactive | – | – | – | – | O=C(CCl)N1c2cc(Cl)ccc2Oc2ccc(Cl)cc21 | 9.5 | 2.03
inactive | – | – | – | inactive | O=C(CCl)N1c2ccccc2Oc2ccc(Cl)cc21 | 7.6 | 3

SMILES | inhibition [1] | inhibition [2] | TDI [3] | inhibition [4] | inhibition [5] | IC50 (Leishmania major) [µM] | IC50 (K562) [µM]
ClCCN1c2ccccc2Oc2ccc(Cl)cc21 | inactive | – | – | – | – | > 100 | –
